Test results taken from ChEMBL document CHEMBL4513216, “Probing the Open Global Health Chemical Diversity Library for Multistage-Active Starting Points for Next-Generation Antimalarials” (ACS Infect Dis, 2020).

Assay: Toxicity liver stage against HepG2, at 10uM
Assay type: cell-based
Set-up: test concentration 10 uM, cell line HepG2-A16-CD81EGFP
Settings: human, HepG2-A16-CD81EGFP cells; read-out: INHIBITION
Procedure, shortened: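 Uninfected HepG2-A16-CD81EGFP cells, 3 × 10^3 per well, 1536-well, plated on prespotted compound at 10 μM final, parasite-free screening media added to match infected plates; puromycin 10 μM positive, DMSO 0.5% negative; run in parallel with 48 h PbLuc assay at 37 °C, 5% CO2; viability by CellTiter-Glo luminescence, normalized to controls.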

SMILES	cytotoxicity at 10 µM
COc1cccc(CNc2ccc(F)c(Cl)c2)c1O	4.56%
O=C(NCC1CCCO1)C1CCN(Cc2nc(C3CC3)no2)CC1 (stereo unspecified)	1.11%
CCC1CCCCCN1C(=O)c1nnc2ccccc2c1N (stereo unspecified)	7.85%
c1ccc(CCCN2CC[C@H](c3nnc(-c4ccccc4)o3)C2)cc1	4.77%
CC(=O)c1cc2ncc(C(=O)NC3CC3)cc2[nH]1	-0.0253%
CCOCCCNC(=O)c1cn(C(C)(C)C)c2ncccc12	2.05%
c1ccc2c(c1)CCN2c1nc(N2CCOCC2)c2nn[nH]c2n1	-3.29%
O=S(=O)(Nc1cnc(N2CCCC2)nc1)c1ccc(OC(F)(F)F)cc1	2.41%
O=S(=O)(NCCn1ccc(-c2ccccn2)n1)C1CCCCC1	8.63%
CNC(=O)[C@@]12CCC3(CCN(S(C)(=O)=O)CC3)[C@@H]1CN(C(C)=O)C2	-2.07%
Cc1ccc(N2CC[C@H]3OCC[C@@]3(C(=O)N3CCCC3)C2)nn1	2.46%
CCn1c(SCC(=O)N2CCCC2)nc2cc(C)[nH]c2c1=O	7.44%
CC(C)CCn1[nH]c(CNc2ccc(Cl)cc2)nc1=O	1.33%
COc1ccc(-c2ccnc3nc(N4CCCC4)[nH]c(=O)c23)cc1OC	9.29%
O=C1CSC(c2ccncc2)c2c[nH]nc2N1 (stereo unspecified)	13%
O=C(Cn1cnc(-c2ccccc2)cc1=O)Nc1ccncc1	3.48%
Fc1cccc(CN2CCC[C@@H](Cn3nnc(-c4ccccn4)n3)C2)c1	3.33%
COCCOCC(=O)N1C[C@@H]2CC[C@H](Oc3ccccc3Cl)[C@@H]2C1	-10.9%
CC1c2ccc(F)cc2CCN1C(=O)c1nc(=O)[nH][nH]1 (stereo unspecified)	15.6%
O=C(C1CCOc2ccccc21)N1CCOc2ccc(F)cc21 (stereo unspecified)	-7.54%
CC(C)n1nnnc1-c1ccc(NC(=O)CCC(F)(F)F)cc1F	-2.5%

SMILES	cytotoxicity at 10 µM
CNS(=O)(=O)CCCNC(C)(C)c1nc(C)cs1	11.1%
Cc1cc(Nc2ccc3c(c2)CC(=O)N3)nc(C2CC2)n1	0.658%
CCc1n[nH]c(C2CN(C(=O)COCC(F)(F)F)CCO2)n1 (stereo unspecified)	-3.48%
CN(Cc1ccc(Br)o1)C(=O)Nc1cccnc1	-7.91%
O=C(NCc1ccccc1CN1CCC(O)CC1)Nc1ccccc1	7.77%
CN(Cc1ccsc1)C(=O)Cn1c(CS(C)(=O)=O)nc2ccccc21	6.96%
NC(=O)C1CCN(CCc2ccc(NCc3cscn3)cc2)CC1	3.69%
OC1CCN(c2cnnc3ccccc23)CC1	-0.561%
Cc1cc(CN(C)C(=O)CN2CCCC2=O)no1	3.05%
CC(C)CCN1CCN(Cc2nc(C3CC3)no2)CC1	-8.77%
COc1ccc(CS(=O)(=O)CC(=O)NCc2ccccc2F)cc1F	3.33%
O=C([C@@H]1CCCO1)N1CCOCC2(CCN(Cc3cccnc3)C2)C1 (stereo partly specified)	-108%
O=C(C1CCOCC1)N1CCN(CC2CC2)c2ncccc2C1	-107%
COc1ccc(C(=O)N2CCC(Oc3cccc(C)c3)(C(=O)O)CC2)o1	9.24%
Cc1cc(C)c2c(N3CCN(CCN4CCOCC4)CC3)ncnc2n1	3.04%
COCCN(C)C(C(=O)O)c1ccc2ccccc2c1 (stereo unspecified)	3.54%
COCC(=O)NCc1cc2n(n1)CCCN(CCCC1CCCC1)C2	-5.01%
CO[C@H]1CN(C(C)C)C[C@@H]1NC(=O)Nc1ccc(C(F)(F)F)cc1	2.05%
O=C(CCc1cc2n(n1)CCCNC2)NCCCSC1CCCCC1	-5.52%
Fc1ccc(-n2cccn2)c(CN2CCCCC2CCn2ccnc2)c1 (stereo unspecified)	-11.3%
COCCn1ccnc1C1CCCN(C(=O)c2cc(F)cc(F)c2)C1 (stereo unspecified)	8.86%

SMILES	cytotoxicity at 10 µM
Cc1nc(O)cc(C2CCCN(C(=O)c3cccc(N(C)C)c3)C2)n1 (stereo unspecified)	-6.47%
Cc1noc(CC2CCN(Cc3ccc(CCC(C)(C)O)cc3)CC2)n1	-2.18%
Cn1cc(CN2CCC(CCC(=O)NCc3ccc(F)cc3)CC2)cn1	-19.5%
Cc1n[nH]c(C)c1CCCN(C)Cc1c[nH]nc1-c1ccc(F)cc1	3.45%
CCCc1nccn1-c1ccc(C(O)CN2CCOCC2)cc1 (stereo unspecified)	3.43%
CN(C)CCCn1ccc(-c2cccc(-c3cncnc3)c2)n1	2.51%
CCC(CO)N(Cc1ccccn1)C(=O)c1cccc(C#N)c1 (stereo unspecified)	-3.67%
NC(=O)C1CCCN(Cc2ccc(C(=O)Nc3cnns3)cc2)C1 (stereo unspecified)	13.7%
O=C(NCCc1cnccn1)c1ccc(S(=O)(=O)NC2CCC2)cc1	7.63%
CCn1ccnc1CN(C)C1CCCN(CCc2ccccc2)C1 (stereo unspecified)	-8.63%
COc1ccc(-n2ccc(C(=O)NCCN3CCCCC3)n2)cc1	-2.87%
COc1c(CNCC(O)c2ccccc2F)c(C(C)C)nn1C (stereo unspecified)	-8.91%
Cc1ccc(C(O)CNC(=O)NCc2c(C)cc(C)[nH]c2=O)cc1 (stereo unspecified)	-3.9%
CC(C)(C)c1n[nH]c(C2CN(C(=O)C3=COCCC3)CCO2)n1 (stereo unspecified)	-5.74%
O=C(NCCN1CCCS1(=O)=O)c1scnc1Cl	-3.67%
Cn1cc(-c2nc(C(=O)N3CCCC3Cn3cccn3)cs2)cn1 (stereo unspecified)	-9.25%
CCCc1n[nH]c(C2CN(C(=O)c3ccc(C)[nH]c3=O)CCO2)n1 (stereo unspecified)	0.238%
CCOc1ccccc1C1=CCN(C(=O)C2CCN(C)C(=O)C2)CC1 (stereo unspecified)	2.58%
Cc1ccccc1C1(CNC(=O)NC(C)c2nncn2C)CC1 (stereo unspecified)	-5.59%
CCN1CCN(CCCNC(=O)NC(C)c2nncn2C)CC1 (stereo unspecified)	-12.8%
c1ccc(-c2ccc(CN3CCOC(Cn4cncn4)C3)cc2)cc1 (stereo unspecified)	9.96%

SMILES	cytotoxicity at 10 µM
Cc1cnn(CC2CN(Cc3ccc(-n4cccn4)cc3)CCO2)c1 (stereo unspecified)	-0.674%
CC(C)n1ccnc1CN1CCCN(C(=O)CN(C)C2CC2)CC1	-3.96%
COc1cc(CNCc2ccnc(N3CCOCC3)c2)cc(Cl)c1OC	-8.7%
Cc1c(F)cc(C(=O)O)cc1S(=O)(=O)Nc1ccc2c(c1)OCCO2	-1.45%
c1ncn(CC2CCCN2Cc2cn3ccsc3n2)n1 (stereo unspecified)	-10.1%
Cc1cc(C(C)C(=O)N2CCCN(Cc3cscn3)CC2)c(C)o1 (stereo unspecified)	-1.58%
COc1ccc(-c2noc(CN3CCc4cncnc4C3)n2)cc1	-0.215%
CC(C)c1ncc2c(n1)CN(Cc1ccc(C(N)=O)cc1)CC2	-14.2%
CCCn1nc2c(cc1=O)CN(CC(=O)Nc1ccncc1)CC2	-17.8%
CCc1ccsc1C(=O)N1CCN(C(=O)CC(F)(F)F)CC1	-9.88%
COc1cc(CN[C@@H]2COC[C@H]2Cc2cc(C)no2)cc(OC)c1	0.975%
Cn1nc(C2CCCN(Cc3cc(F)ccc3F)C2)c2nccnc21 (stereo unspecified)	-12.9%
Cc1ccc(CNC2CCc3[nH]c(=O)ccc3C2)cc1C (stereo unspecified)	0.354%
Cc1ccc(N2CC[C@H]3C[C@H](C(=O)NCc4ccco4)O[C@@H]3C2)cc1	8.8%
c1cnc(NC[C@H]2OC[C@@H]3CCN(Cc4cccnc4)C[C@@H]32)nc1	-3.12%
O=C(N1CCCO1)[C@@]12CCO[C@@H]1CCN(Cc1cccs1)C2	-6.36%
Cc1cnc(N2CC3(CCN(S(=O)(=O)C4CC4)C3)C2)nc1	-109%
O=C(Cc1cccnc1)N1C[C@H]2CC[C@@H](C1)N(Cc1ccccc1)C2=O	7.93%
